Experimental data as given in ChEMBL document CHEMBL1126128, “Nonprostanoid prostacyclin mimetics. 3. Structural variations of the diphenyl heterocycle moiety” (J Med Chem, 1992).

Assay: Inhibition of ADP-induced aggregation of human blood platelets in plasma
Format: functional
Conditions: Homo sapiens, Plasma
In the case of Cc1ccc(-c2nc(CCc3cccc(OCC(=O)O)c3)oc2-c2ccc(C)cc2)cc1, the IC50 is reported as 0.34 µM.
With O=C(O)CCCCCCCSc1cc(-c2ccccc2)c(-c2ccccc2)nn1 the IC50 was > 78 µM.
For O=C(O)COc1cccc(CCc2nc(-c3ccsc3)c(-c3ccsc3)o2)c1, the IC50 was 17 µM.
In the case of O=C(O)CCCCCCCCn1nccc1C(c1ccccc1)c1ccccc1, the IC50 is reported as > 82 µM.
With O=C(O)CCCCCCCCn1nnnc1C(c1ccccc1)c1ccccc1 the IC50 was > 81 µM.
O=C(O)CCCCCCCn1c(C(F)(F)F)nc(-c2ccccc2)c1-c1ccccc1 showed an IC50 of 4.64 µM.
Molecule O=C(O)COc1cccc(CCn2nc(-c3ccccc3)c(-c3ccccc3)c2-c2ccccc2)c1 has an IC50 of 24.5 µM.
Work on O=C(O)COc1cccc(CCc2nc(-c3ccc(Cl)cc3)c(-c3ccc(Cl)cc3)o2)c1 yielded an IC50 of 17.1 µM.
Molecule O=C(O)CCCCCCCn1nnc(C(c2ccccc2)c2ccccc2)n1 has an IC50 of 7.9 µM.
Work on O=C(O)CCCCCCCn1cnc(-c2ccccc2)c1-c1ccccc1 yielded an IC50 of 8.19 µM.
For O=C(O)COc1cccc(CCc2nc3c4ccccc4c4ccccc4c3o2)c1, the IC50 was > 20 µM.
O=C(O)CCCCCCCn1nc(-c2ccccc2)c(-c2ccccc2)nc1=O showed an IC50 of 7.9 µM.
With O=C(O)CCCCCCCCOc1ncc(-c2ccccc2)c(-c2ccccc2)n1 the IC50 was > 79 µM.
Work on O=C(O)COc1cccc(/C=C/c2nnc(-c3ccccc3)n2-c2ccccc2)c1 yielded an IC50 of 2.99 µM.
Molecule O=C(O)COc1cccc(CCc2nc(-c3ccc(Br)cc3)c(-c3ccc(Br)cc3)o2)c1 has an IC50 of 12.6 µM.
With O=C(O)COc1cccc(CCC(=O)NCC(c2ccccc2)c2ccccc2)c1 the IC50 was > 79 µM.
With O=C(O)COc1cccc(CCn2ncc(-c3ccccc3)c2-c2ccccc2)c1 the IC50 was 0.75 µM.
O=C(O)COc1cccc(CCn2nc(-c3ccccc3)c(-c3ccccc3)cc2=O)c1 showed an IC50 of 1.9 µM.
O=C(O)CCCCCCCCn1nc(-c2ccccc2)c(-c2ccccc2)c1-c1ccccc1 showed an IC50 of 0.4 µM.
Work on O=C(O)COc1cccc(CCc2nc(-c3ccccc3)c(-c3ccccc3)s2)c1 yielded an IC50 of 0.86 µM.
Work on COc1ccc(-c2nc(CCc3cccc(OCC(=O)O)c3)oc2-c2ccc(OC)cc2)cc1 yielded an IC50 of 5.2 µM.
With O=C(O)CCCCCCCSc1nnc(-c2ccccc2)c(-c2ccccc2)c1-c1ccccc1 the IC50 was > 65 µM.
With O=C(O)CCCCCCCCn1c(-c2ccccc2)nc(-c2ccccc2)c1-c1ccccc1 the IC50 was 3.9 µM.
With O=C(O)CCCCCCCCc1nnc(-c2ccccc2)n1-c1ccccc1 the IC50 was > 85 µM.
With O=C(O)CCCCCCCCn1nc(-c2ccccc2)c(-c2ccccc2)c(-c2ccccc2)c1=O the IC50 was > 67 µM.
For O=C(O)CCCOc1ccc(-n2cnc(-c3ccccc3)c2-c2ccccc2)cc1, the IC50 was 29.2 µM.
O=C(O)CCCCCCCCn1nc(-c2ccccc2)c(-c2ccccc2)cc1=O gave an IC50 of 7.2 µM.
Molecule O=C(O)COc1cccc(CCn2cc(-c3ccccc3)c(-c3ccccc3)n2)c1 has an IC50 of 0.87 µM.
In the case of O=C(O)COc1cccc(CCc2nnc(-c3ccccc3)n2-c2ccccc2)c1, the IC50 is reported as 12.7 µM.
In the case of O=C(O)CCCCCCCCn1nc(-c2ccccc2)n(-c2ccccc2)c1=O, the IC50 is reported as 4.1 µM.
For O=C(O)COc1cccc(CCc2cc(-c3ccccc3)n(-c3ccccc3)n2)c1, the IC50 was 1.67 µM.
Work on CCc1ccc(-c2nc(CCc3cccc(OCC(=O)O)c3)oc2-c2ccc(CC)cc2)cc1 yielded an IC50 of 28.3 µM.
For O=C(O)CCCCCCCn1cc(-c2ccccc2)c(-c2ccccc2)nc1=O, the IC50 was 25.6 µM.
In the case of O=C(O)CCCCCCCCN1C(=O)NC(c2ccccc2)(c2ccccc2)C1=O, the IC50 is reported as > 78 µM.
For O=C(O)CCCCCCCSc1nnc(-c2ccccc2)c(-c2ccccc2)n1, the IC50 was > 74 µM.
In the case of O=C(O)CCCCCCCCn1c(=O)c2ccccc2n(-c2ccccc2)c1=O, the IC50 is reported as > 81 µM.
O=C(O)COc1cccc(CCc2nc(-c3ccccc3)c(-c3ccccc3)[nH]2)c1 showed an IC50 of 2.88 µM.
In the case of O=C(O)COc1cccc(CCc2cc(-c3ccccc3)n(C(c3ccccc3)c3ccccc3)n2)c1, the IC50 is reported as > 63 µM.
In the case of O=C(O)CCCCCCCCn1cc(-c2ccccc2)c(-c2ccccc2)c1, the IC50 is reported as 10.3 µM.
In the case of COc1cccc(-c2nc(CCc3cccc(OCC(=O)O)c3)oc2-c2cccc(OC)c2)c1, the IC50 is reported as 7.2 µM.
O=C(O)COc1cccc(CCc2nc(-c3ccc(F)cc3)c(-c3ccc(F)cc3)o2)c1 gave an IC50 of 4.8 µM.
In the case of O=C(O)COc1cccc(CCC(=O)NC(c2ccccc2)c2ccccc2)c1, the IC50 is reported as > 82 µM.
For O=C(O)CCCCCCCn1nc(-c2ccccc2)n(-c2ccccc2)c1=O, the IC50 was > 84 µM.
In the case of O=C(O)CCCCCCCn1cc(-c2ccccc2)c(-c2ccccc2)n1, the IC50 is reported as 1.38 µM.

Assay: Compound was tested for inhibition of ADP-induced aggregation of blood platelets in human platelet rich plasma at 20 uM concentration
Format: functional
Conditions: not given
In short: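 Human platelet-rich plasma with aggregation triggered by ADP and followed by aggregometry. Each test acid was run at one stated upper concentration, and the read-out is percent inhibition of aggregation at that concentration. Each value is from a single experiment or is the mean of duplicate determinations.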
O=C(O)COc1cccc(CCc2nc3c4ccccc4c4ccccc4c3o2)c1 gave an inhibition at 20 µM of 0%.
